The subject of one assay is HL-60. Kind of assay: Antiproliferative activity against human HL60 cells after 72 hrs by sulforhodamine B assay. Type of assay: functional, cell-based. The conditions noted are these: HL-60, 72 h, in the assay text read “MTT assay” for “sulforhodamine B assay”. In outline:
(§1)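 Cells seeded and exposed in triplicate to graded compound concentrations for 72 h. Suspension cells read by MTT conversion to coloured product; adherent cells read by sulforhodamine B. IC50 (50% growth inhibition versus untreated control) derived by the Logit method.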
(In SRB staining, fixed cells bind dye roughly in proportion to their protein.)

A further assay concerns HT-29. Kind of assay: Antiproliferative activity against human HT-29 cells after 72 hrs by sulforhodamine B assay. In kind it is functional, cell-based. The note with it: HT-29, 72 h. The gist of the method:
as §1

A further assay concerns SGC-7901. The assay is described as follows: Antiproliferative activity against human SGC7901 cells after 72 hrs by sulforhodamine B assay. Type of assay: functional, cell-based. The conditions noted are these: SGC-7901, 72 h. In outline: as §1
A further assay concerns HeLa. Kind of assay: Antiproliferative activity against human HeLa cells after 72 hrs by sulforhodamine B assay. In kind it is functional, cell-based. The gist of the method:
as §1

Assay [1] can be described thus: Antiproliferative activity against human KB/VCR cells after 72 hrs by sulforhodamine B assay. Type of assay: functional, cell-based. In outline:
as §1

Another assay has as its system KB. The assay is described as follows: Antiproliferative activity against human KB cells after 72 hrs by sulforhodamine B assay. Type of assay: functional, cell-based. The gist of the method:
as §1

The target in assay [2] is DNA topoisomerase 2-alpha (Homo sapiens, UniProt P11388). The assay is described as follows: Inhibition of human topoisomerase 2 alpha-mediated decatenation of kDNA at 100 uM after 15 mins.
The nature of assay [3]: Antiproliferative activity against human K562/A02 cells after 72 hrs by sulforhodamine B assay. In kind it is functional, cell-based. The conditions noted are these: K562/A02, 72 h, in the assay text read “MTT assay” for “sulforhodamine B assay”. The gist of the method:
as §1

The nature of assay [4]: Antiproliferative activity against human MCF7/ADR cells after 72 hrs by sulforhodamine B assay. In kind it is functional, cell-based. The note with it: NCI/ADR-RES. In outline: as §1

Structures are written as SMILES. Structures can show the parent of a compound that is named as a salt. Calls of active or inactive are those of the source. The calls are words filed in the database; no cut-off is given here.

Sequence of DNA topoisomerase 2-alpha (P11388 whole entry): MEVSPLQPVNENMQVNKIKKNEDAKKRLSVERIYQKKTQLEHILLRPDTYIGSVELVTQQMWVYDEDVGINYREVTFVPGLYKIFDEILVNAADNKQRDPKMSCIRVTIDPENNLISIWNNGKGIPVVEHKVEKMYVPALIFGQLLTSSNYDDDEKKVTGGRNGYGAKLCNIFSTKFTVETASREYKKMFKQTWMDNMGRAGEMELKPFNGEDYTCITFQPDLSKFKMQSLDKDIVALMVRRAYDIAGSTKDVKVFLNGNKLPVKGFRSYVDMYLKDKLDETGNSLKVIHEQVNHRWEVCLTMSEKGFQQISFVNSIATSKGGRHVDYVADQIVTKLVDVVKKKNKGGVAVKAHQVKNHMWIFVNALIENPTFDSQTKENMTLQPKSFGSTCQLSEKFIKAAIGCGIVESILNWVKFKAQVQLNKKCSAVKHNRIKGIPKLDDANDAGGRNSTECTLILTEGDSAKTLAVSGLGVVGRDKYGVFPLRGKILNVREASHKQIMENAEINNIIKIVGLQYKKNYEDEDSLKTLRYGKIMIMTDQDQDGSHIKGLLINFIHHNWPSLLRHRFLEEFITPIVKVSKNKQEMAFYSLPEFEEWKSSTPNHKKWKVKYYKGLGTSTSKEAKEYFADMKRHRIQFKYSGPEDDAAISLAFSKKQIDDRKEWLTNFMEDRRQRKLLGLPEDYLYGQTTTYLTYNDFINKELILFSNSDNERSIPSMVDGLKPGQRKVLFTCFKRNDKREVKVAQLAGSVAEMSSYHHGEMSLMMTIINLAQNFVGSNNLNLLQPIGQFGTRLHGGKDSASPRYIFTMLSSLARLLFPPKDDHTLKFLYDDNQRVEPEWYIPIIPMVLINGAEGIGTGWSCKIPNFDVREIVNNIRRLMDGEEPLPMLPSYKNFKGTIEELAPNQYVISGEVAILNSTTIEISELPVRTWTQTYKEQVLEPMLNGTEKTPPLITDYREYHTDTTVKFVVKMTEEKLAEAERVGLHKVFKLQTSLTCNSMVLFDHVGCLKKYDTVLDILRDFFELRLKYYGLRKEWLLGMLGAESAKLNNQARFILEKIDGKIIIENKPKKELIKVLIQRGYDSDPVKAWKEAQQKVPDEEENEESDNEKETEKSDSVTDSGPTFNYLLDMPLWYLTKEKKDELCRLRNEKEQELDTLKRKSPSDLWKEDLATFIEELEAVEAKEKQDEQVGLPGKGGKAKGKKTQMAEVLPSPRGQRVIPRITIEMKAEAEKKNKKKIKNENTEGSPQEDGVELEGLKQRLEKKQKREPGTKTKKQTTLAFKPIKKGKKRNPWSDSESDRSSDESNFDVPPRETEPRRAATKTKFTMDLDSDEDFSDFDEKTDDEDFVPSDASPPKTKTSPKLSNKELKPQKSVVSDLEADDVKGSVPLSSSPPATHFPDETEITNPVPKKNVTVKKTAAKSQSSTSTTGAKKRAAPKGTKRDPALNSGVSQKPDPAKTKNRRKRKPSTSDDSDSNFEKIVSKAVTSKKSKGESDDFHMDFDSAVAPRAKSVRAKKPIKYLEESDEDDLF

As a reminder, the IC50 is the concentration that inhibits the measured activity by half. High values mean weaker potency, low ones greater potency. For `N#Cc1ccc(NC(=S)N/N=C/c2ccc3ccccc3n2)cc1`, the 50% inhibitory concentration (IC50) in the assay with HL-60 was 4.66 µM; with HT-29, 15.6 µM; in the assay with SGC-7901 it was 23.7 µM; in the assay on HeLa, 20 µM.

For `COc1cccc(NC(=S)N/N=C/c2ccc3ccccc3n2)c1`, the IC50 in the assay on HL-60 came to 71.2 µM; in the assay with HT-29, 82.4 µM; in the assay with SGC-7901, 79.4 µM; in the assay with HeLa it was 74.5 µM.

As to `FC(F)(F)c1ccc(NC(=S)N/N=C/c2ccc3ccccc3n2)cc1`, the IC50 was determined as 34.9 µM in the assay with HL-60, 63.9 µM with HT-29, 72.2 µM in the assay with SGC-7901 and 59.1 µM with HeLa.

Take `COc1ccccc1NC(=S)N/N=C/c1ccc2ccccc2n1`: the IC50 was 91.7 µM in the assay with HL-60, > 100 µM in the assay on HT-29, > 100 µM in the assay on SGC-7901 and > 100 µM in the assay on HeLa.

For `CC[C@]1(O)C[C@H]2CN(CCc3c([nH]c4ccccc34)[C@@](C(=O)OC)(c3cc4c(cc3OC)N(C=O)[C@H]3[C@@](O)(C(=O)OC)[C@H](OC(C)=O)[C@]5(CC)C=CCN6CC[C@]43[C@@H]65)C2)C1` [VINCRISTINE], the figures for the IC50 (in assay [1]; in the assay on KB) were 0.84 µM and 0.01 µM, respectively.

Regarding `Cc1ccc(NC(=S)N/N=C/c2ccc3ccccc3n2)cc1`, the IC50 with HL-60 amounted to 78.3 µM; with HT-29 it was 85.5 µM; in the assay on SGC-7901, 92.9 µM; in the assay with HeLa it was 86 µM.

`CN(C)C(=S)N/N=C/c1ccc2cccnc2n1`: the IC50 with HL-60 is 0.56 µM; in the assay with HT-29, 0.41 µM; in the assay with SGC-7901, 0.63 µM; in the assay on HeLa, 0.97 µM. Also, in assay [2], the “inhibition (active/not active)” value was “Active”.

As to `S=C(N/N=C/c1ccc2ccccc2n1)Nc1ccc(Br)cc1`, the IC50 in the assay with HL-60 turned out to be 27.5 µM; in the assay on HT-29, 54.4 µM; in the assay with SGC-7901, 69.4 µM; in the assay with HeLa, 56.8 µM.

With `Cc1cccc(NC(=S)N/N=C/c2ccc3ccccc3n2)c1`, the IC50 in the assay with HL-60, with HT-29, in the assay with SGC-7901 and with HeLa was > 100 µM in each case.

For `Cc1csc2sc(/C=N/NC(N)=S)c(C)c12`, the IC50 in the assay on HL-60 is > 100 µM; in the assay with HT-29, 57.5 µM; in the assay with SGC-7901, > 100 µM; with HeLa it was 1.12 µM. In addition, in assay [2], the “inhibition (active/not active)” value was “inactive”.

With `CN(C)C(=S)N/N=C/c1cc2cccnc2s1`, the IC50 with HL-60 is > 100 µM; with HT-29 it was 13.4 µM; with SGC-7901, 21.4 µM; with HeLa, 48.4 µM. Moreover, in assay [2], the “inhibition (active/not active)” value is “Active”.

On to `S=C(N/N=C/c1ccc2ccccc2n1)Nc1cccc(Cl)c1`, for which the IC50 in the assay with HL-60 came to 28.8 µM; in the assay on HT-29, 48.1 µM; in the assay on SGC-7901, 61.3 µM; in the assay on HeLa it was 52.5 µM.

Take `S=C(N/N=C/c1ccc2ccccc2n1)Nc1ccccc1`: the IC50 is 9.13 µM in the assay with HL-60, 17 µM with HT-29, 26.5 µM in the assay with SGC-7901 and 27.4 µM in the assay with HeLa.

Take `NC(=S)N/N=C/c1cnc2ccccc2n1`: the IC50 in the assay on HL-60, in the assay with HT-29, in the assay on SGC-7901 and in the assay on HeLa was > 100 µM throughout.

Take `S=C(N/N=C/c1ccc2ccccc2n1)Nc1ccccc1Br`: the IC50 in the assay on HL-60, with HT-29, in the assay on SGC-7901 and with HeLa was > 100 µM in each case.

Consider `S=C(N/N=C/c1ccc2ccccc2n1)Nc1cccc(Br)c1`, for which the IC50 worked out at 53.8 µM with HL-60, 58.9 µM in the assay with HT-29, 78.6 µM in the assay on SGC-7901 and 70 µM in the assay on HeLa.

Consider `NC(=S)N/N=C/c1nc2ccccc2s1`, for which the IC50 with HL-60 was > 100 µM; in the assay with HT-29, > 100 µM; in the assay on SGC-7901, > 100 µM; in the assay with HeLa it was 5.35 µM. In addition, in [2], the “inhibition (active/not active)” value is “inactive”.

As for `Fc1cccc(NC(=S)N/N=C/c2ccc3ccccc3n2)c1`, the half-maximal inhibitory concentration (IC50) in the assay with HL-60 amounted to 43.8 µM; in the assay with HT-29, 74.7 µM; in the assay with SGC-7901, 79.9 µM; in the assay with HeLa it was 70.1 µM. Also, the “inhibition (active/not active)” value in assay [2] was “inactive”.

`CC(C)c1cccc(C(C)C)c1NC(=S)N/N=C/c1ccc2ccccc2n1`: the IC50 was 19.5 µM in the assay with HL-60, 20.7 µM with HT-29, 23.5 µM with SGC-7901 and 16.4 µM with HeLa.

On to `NC(=S)N/N=C/c1cc2cccnc2s1`, for which the IC50 is > 100 µM in the assay with HL-60, > 100 µM with HT-29, 100 µM with SGC-7901 and 6.29 µM in the assay with HeLa.

Turning to `NC(=S)N/N=C/c1cc2ccccc2s1`, the IC50 is > 100 µM in the assay on HL-60, 99.2 µM in the assay on HT-29, > 100 µM in the assay on SGC-7901 and 6.77 µM in the assay on HeLa. Moreover, the “inhibition (active/not active)” value in assay [2] was “inactive”.

As to `COc1ccc(C)cc1NC(=S)N/N=C/c1ccc2ccccc2n1`, the IC50 in the assay with HL-60, with HT-29, in the assay with SGC-7901 and with HeLa was > 100 µM each time.

As for `Cc1ccc(NC(=O)N/N=C/c2ccc3ccccc3n2)cc1`, the half-maximal inhibitory concentration (IC50) in the assay with HL-60, in the assay with HT-29, with SGC-7901 and in the assay with HeLa was > 100 µM each time.

As to `S=C(NCc1ccccc1)N/N=C/c1ccc2ccccc2n1`, the IC50 came out at 21.9 µM in the assay with HL-60, 75.7 µM in the assay on HT-29, 53.7 µM with SGC-7901 and 62.8 µM in the assay with HeLa.

Turning to `Fc1ccccc1NC(=S)N/N=C/c1ccc2ccccc2n1`, the IC50 with HL-60, in the assay with HT-29, with SGC-7901 and in the assay on HeLa was > 100 µM in each case.

As for `Fc1ccc(NC(=S)N/N=C/c2ccc3ccccc3n2)cc1`, the IC50 turned out to be 17 µM in the assay with HL-60, 28.5 µM in the assay with HT-29, 32.3 µM in the assay with SGC-7901 and 33.2 µM in the assay with HeLa.

Regarding `CN(C)C(=S)N/N=C/c1nc2ccccc2s1`, the IC50 in the assay on HL-60 is 3.68 µM; in the assay on HT-29 it was 0.25 µM; in the assay on SGC-7901, 0.83 µM; in the assay with HeLa, 2.1 µM. In addition, the “inhibition (active/not active)” value in assay [2] was “Active”.

On to `CN(C)C(=S)N/N=C/c1cnc2ccccc2n1`, for which the IC50 came to 0.09 µM in the assay on HL-60, 0.45 µM in the assay on HT-29, 0.17 µM in the assay on SGC-7901 and 0.75 µM in the assay on HeLa. Moreover, the “inhibition (active/not active)” value in assay [2] is “Active”.

As for `NC(=S)N/N=C/c1ccc2ccccc2n1`, the IC50 in the assay with HL-60 was > 100 µM; in the assay with HT-29, 100 µM; in the assay with SGC-7901 it was 32.7 µM; in the assay with HeLa, 0.96 µM. Moreover, the “inhibition (active/not active)” value in [2] is “inactive”.

Regarding `NC(=S)N/N=C/c1ccc2cccnc2n1`, the concentration for half-maximal inhibition (IC50) with HL-60 was > 100 µM; with HT-29 it was 12.8 µM; in the assay with SGC-7901, > 100 µM; in the assay with HeLa it was > 100 µM. Moreover, in assay [2], the “inhibition (active/not active)” value was “inactive”.

With `CN(C)C(=S)N/N=C/c1nc2ccccc2c2ncccc12`, the IC50 in the assay on HL-60 was 0.43 µM; in the assay on HT-29 it was 0.04 µM; in the assay with SGC-7901 it was 0.04 µM; with HeLa, 1.72 µM. The “inhibition (active/not active)” value in assay [2] was “Active”.

With `NC(=S)N/N=C/c1nc2ccccc2c2ncccc12`, the IC50 was > 100 µM with HL-60, 11.5 µM in the assay on HT-29, 7.36 µM in the assay with SGC-7901 and 21.9 µM in the assay on HeLa. Moreover, the “inhibition (active/not active)” value in assay [2] was “Active”.

For the compound `COc1ccc(NC(=S)N/N=C/c2ccc3ccccc3n2)cc1`, the IC50 in the assay with HL-60 was found to be 43.8 µM; with HT-29 it was 82.3 µM; in the assay with SGC-7901 it was 89.6 µM; in the assay on HeLa it was 72.6 µM.

Consider `Cc1ccccc1NC(=S)N/N=C/c1ccc2ccccc2n1`, for which the IC50 was 73.2 µM with HL-60, 42.2 µM in the assay on HT-29, > 100 µM in the assay on SGC-7901 and > 100 µM in the assay on HeLa. For the same compound, in [2], the “inhibition (active/not active)” value is “inactive”.

For the compound `COc1cccc2c1C(=O)c1c(O)c3c(c(O)c1C2=O)C[C@@](O)(C(=O)CO)C[C@@H]3O[C@H]1C[C@H](N)[C@H](O)[C@H](C)O1` [DOXORUBICIN HYDROCHLORIDE], the IC50 in assay [3] worked out at 23.8 µM; in [4], 44.9 µM.

Take `S=C(N/N=C/c1ccc2ccccc2n1)Nc1ccc(Cl)cc1`: the IC50 with HL-60 is > 100 µM; in the assay on HT-29, 97.2 µM; in the assay with SGC-7901, 87.6 µM; with HeLa, > 100 µM.

Consider `FC(F)(F)c1ccccc1NC(=S)N/N=C/c1ccc2ccccc2n1`, for which the IC50 in the assay with HL-60 worked out at 13.2 µM; in the assay with HT-29 it was 18.1 µM; in the assay with SGC-7901 it was 20.7 µM; in the assay on HeLa it was 18.8 µM.

Values taken from ChEMBL document CHEMBL1157101, “A series of alpha-heterocyclic carboxaldehyde thiosemicarbazones inhibit topoisomerase IIalpha catalytic activity” (J Med Chem, 2010).
